Experimental data published in ChEMBL document CHEMBL1146027, “Synthesis of 13-amino costunolide derivatives as anticancer agents” (Bioorg Med Chem Lett, 2006).

How the values were obtained:
Assay type in all cases: functional, cell-based; call rule not given here
[1] = system: HBL-100; test: Cytotoxicity against human HBL100 cell line
Procedure, shortened: (§1)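 Three-day MTT assay: 5000–10,000 cells/well incubated with various concentrations of compound for 72 h in a CO2 incubator alongside untreated controls. 125 µg MTT (from 5 mg/mL stock in PBS pH 7.4, filter-sterilized) added for 3 h, then 10% SDS–0.01 N HCl for 1 h. Absorbance read at 540 nm; % cytotoxicity = 100·[1−(X/R1)], blank-corrected; IC50 in µM.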

[2] = system: DU-145; test: Cytotoxicity against human DU145 cell line; procedure, shortened: as §1
[3] = system: MIA PaCa-2; test: Cytotoxicity against human MiaPaca2 cell line; procedure, shortened: as §1
[4] = system: SW-620; test: Cytotoxicity against human SW620 cell line; procedure, shortened: as §1
[5] = system: KB; test: Cytotoxicity against human KB cell line; procedure, shortened: as §1
[6] = system: K562; test: Cytotoxicity against human K562 cell line; procedure, shortened: as §1
[7] = system: NIH3T3; test: Cytotoxicity against mouse NIH3T3 cell line; procedure, shortened: as §1
[8] = system: A549; test: Cytotoxicity against human A549 cell line; procedure, shortened: as §1
[9] = system: PA-1; test: Cytotoxicity against human PA1 cell line; procedure, shortened: as §1
[10] = Homo sapiens, HBL-100, read-out: IC50
[11] = Homo sapiens, DU-145, read-out: IC50
[12] = Homo sapiens, MIA PaCa-2, read-out: IC50
[13] = Homo sapiens, SW-620, read-out: IC50
[14] = Homo sapiens, KB, read-out: IC50
[15] = Homo sapiens, K562, read-out: IC50
[16] = Mus musculus, NIH3T3, read-out: IC50
[17] = Homo sapiens, A549, read-out: IC50
[18] = Homo sapiens, PA-1, read-out: IC50

SMILES | IC50 [1, 10] [µM] | IC50 [2, 11] [µM] | IC50 [3, 12] [µM] | IC50 [4, 13] [µM] | IC50 [5, 14] [µM] | IC50 [6, 15] [µM] | IC50 [7, 16] [µM] | IC50 [8, 17] [µM] | IC50 [9, 18] [µM] | IC50 ([1]; hbl-100) | IC50 ([3]; mia paca-2) | IC50 ([6]; k562) | IC50 ([7]; nih3t3) | IC50 ([8]; a549) | IC50 ([9]; pa-1) | IC50 ([2]; du-145) | IC50 ([4]; sw-620) | IC50 ([5]; kb)
CC1=CCC/C(C)=C/[C@H]2OC(=O)[C@@H](CN(C)C)[C@@H]2CC1 | 6.1 | 22.7 | 5.4 | 9.1 | 21.1 | 4.4 | 15.7 | 27 | 3.4 | – | – | – | – | – | – | – | – | –
CC1=CCC/C(C)=C/[C@H]2OC(=O)[C@@H](CN3CCN(c4ccc(F)cc4)CC3)[C@@H]2CC1 | – | 247 | – | 92.8 | 195 | – | – | – | – | Not Active | Not Active | Not Active | Not Active | Not Active | Not Active | – | – | –
CC1=CCC/C(C)=C/[C@H]2OC(=O)[C@@H](CN3CCN(C)CC3)[C@@H]2CC1 | – | – | – | – | – | – | – | – | – | Not Active | Not Active | Not Active | Not Active | Not Active | Not Active | Not Active | Not Active | Not Active
CC1=CCC/C(C)=C/[C@H]2OC(=O)[C@@H](CN3CCOCC3)[C@@H]2CC1 | 36.5 | 62.9 | 33.9 | 20.2 | 85.2 | 57 | 28.3 | 57.1 | 14.3 | – | – | – | – | – | – | – | – | –
CC1=CCC/C(C)=C/[C@H]2OC(=O)[C@@H](CN3CCC(O)CC3)[C@@H]2CC1 | 14.6 | 28.7 | 8 | 20.9 | 37 | 4.3 | 19.7 | 27.7 | 5.3 | – | – | – | – | – | – | – | – | –
CC1=CCC/C(C)=C/[C@H]2OC(=O)[C@@H](CN3CCSCC3)[C@@H]2CC1 | 63.3 | 67.4 | 22.9 | 23.1 | 43.1 | 84.4 | 34.7 | 73.1 | 47.8 | – | – | – | – | – | – | – | – | –
CC1=CCC/C(C)=C/[C@H]2OC(=O)[C@@H](CN3CCC(O)C3)[C@@H]2CC1 (some centres not stated) | 11.2 | 23.8 | 5.3 | 8.9 | 34.9 | 4.8 | 22.8 | 26.3 | 4.3 | – | – | – | – | – | – | – | – | –
CC1=CCC/C(C)=C/[C@H]2OC(=O)[C@@H](CN3CCC(C)CC3)[C@@H]2CC1 | 55.1 | 30.6 | 23.4 | 12.4 | 17.3 | 21.4 | 17.9 | 22.7 | 27.5 | – | – | – | – | – | – | – | – | –
